Test results from PMC13170702 (Nuclear medicine and biology, 2025).

Test: organ radiation dose estimates, OLINDA 1.1, ICRP-60
Format: in vivo, human
How it was run: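 Whole-body PET-MR ran as nine scans to 214 min. Organ VOIs were drawn in AMIDE, giving decay-corrected %IA per VOI; remainder = whole body minus measured organs. TIACs came from the exponential model (EXM) in OLINDA 1.1. Per-participant organ doses used 70 kg adult male or 55 kg female models in OLINDA 1.1. Effective dose (mSv) = organ absorbed doses × ICRP-60 tissue weighting factors.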

## COC(=O)[C@@H](N)CC(=O)Nc1ccc2c(c1)Cc1cc([18F])ccc1-2 [[^18F]RP-115, methyl N^4-(7-[^18F]fluoro-9H-fluoren-2-yl)asparaginate]
F1 (189 MBq)
  Effective dose (whole body): 5.42 mSv
  Estimated absorbed dose, Adrenals: 3.89 mGy
  Estimated absorbed dose, Brain: 3.40 mGy
  Estimated absorbed dose, Breasts: 1.79 mGy
  Estimated absorbed dose, Gallbladder wall: 4.40 mGy
  Estimated absorbed dose, Heart wall: 4.25 mGy
  Estimated absorbed dose, Kidneys: 32.5 mGy
  Estimated absorbed dose, Liver: 7.85 mGy
  Estimated absorbed dose, Lower large intestine wall: 2.64 mGy
  Estimated absorbed dose, Lungs: 12.3 mGy
  Estimated absorbed dose, Muscle: 2.06 mGy
  Estimated absorbed dose, Osteogenic cells: 2.94 mGy
  Estimated absorbed dose, Ovaries: 2.83 mGy
  Estimated absorbed dose, Pancreas: 6.10 mGy
  Estimated absorbed dose, Red marrow: 2.15 mGy
  Estimated absorbed dose, Remainder: 2.62 mGy
  Estimated absorbed dose, Skin: 1.44 mGy
  Estimated absorbed dose, Small intestine: 6.06 mGy
  Estimated absorbed dose, Spleen: 8.87 mGy
  Estimated absorbed dose, Stomach wall: 2.68 mGy
  Estimated absorbed dose, Thymus: 7.08 mGy
  Estimated absorbed dose, Thyroid: 1.88 mGy
  Estimated absorbed dose, Upper, lower intestine wall: 3.09 mGy
  Estimated absorbed dose, Urinary bladder wall: 18.8 mGy
  Estimated absorbed dose, Uterus: 4.21 mGy
F2, no voiding (355 MBq)
  Effective dose (whole body): 10.6 mSv
  Estimated absorbed dose, Adrenals: 7.74 mGy
  Estimated absorbed dose, Brain: 5.65 mGy
  Estimated absorbed dose, Breasts: 2.93 mGy
  Estimated absorbed dose, Gallbladder wall: 7.35 mGy
  Estimated absorbed dose, Heart wall: 6.61 mGy
  Estimated absorbed dose, Kidneys: 93.4 mGy
  Estimated absorbed dose, Liver: 14.6 mGy
  Estimated absorbed dose, Lower large intestine wall: 4.26 mGy
  Estimated absorbed dose, Lungs: 25.5 mGy
  Estimated absorbed dose, Muscle: 3.45 mGy
  Estimated absorbed dose, Osteogenic cells: 4.69 mGy
  Estimated absorbed dose, Ovaries: 5.22 mGy
  Estimated absorbed dose, Pancreas: 7.78 mGy
  Estimated absorbed dose, Red marrow: 3.77 mGy
  Estimated absorbed dose, Remainder: 4.65 mGy
  Estimated absorbed dose, Skin: 2.31 mGy
  Estimated absorbed dose, Small intestine: 8.35 mGy
  Estimated absorbed dose, Spleen: 5.86 mGy
  Estimated absorbed dose, Stomach wall: 4.40 mGy
  Estimated absorbed dose, Thymus: 7.57 mGy
  Estimated absorbed dose, Thyroid: 17.0 mGy
  Estimated absorbed dose, Upper, lower intestine wall: 5.04 mGy
  Estimated absorbed dose, Urinary bladder wall: 32.9 mGy
  Estimated absorbed dose, Uterus: 47.2 mGy
F3 (117 MBq)
  Effective dose (whole body): 2.67 mSv
  Estimated absorbed dose, Adrenals: 2.50 mGy
  Estimated absorbed dose, Brain: 1.60 mGy
  Estimated absorbed dose, Breasts: 1.13 mGy
  Estimated absorbed dose, Gallbladder wall: 2.95 mGy
  Estimated absorbed dose, Heart wall: 2.26 mGy
  Estimated absorbed dose, Kidneys: 21.0 mGy
  Estimated absorbed dose, Liver: 5.81 mGy
  Estimated absorbed dose, Lower large intestine wall: 1.47 mGy
  Estimated absorbed dose, Lungs: 5.47 mGy
  Estimated absorbed dose, Muscle: 1.29 mGy
  Estimated absorbed dose, Osteogenic cells: 1.94 mGy
  Estimated absorbed dose, Ovaries: 1.63 mGy
  Estimated absorbed dose, Pancreas: 2.85 mGy
  Estimated absorbed dose, Red marrow: 1.36 mGy
  Estimated absorbed dose, Remainder: 1.61 mGy
  Estimated absorbed dose, Skin: 0.945 mGy
  Estimated absorbed dose, Small intestine: 3.30 mGy
  Estimated absorbed dose, Spleen: 3.02 mGy
  Estimated absorbed dose, Stomach wall: 1.68 mGy
  Estimated absorbed dose, Thymus: 2.23 mGy
  Estimated absorbed dose, Thyroid: 2.03 mGy
  Estimated absorbed dose, Upper, lower intestine wall: 1.91 mGy
  Estimated absorbed dose, Urinary bladder wall: 1.57 mGy
  Estimated absorbed dose, Uterus: 3.93 mGy
F4 (167 MBq)
  Effective dose (whole body): 3.90 mSv
  Estimated absorbed dose, Adrenals: 3.19 mGy
  Estimated absorbed dose, Brain: 2.79 mGy
  Estimated absorbed dose, Breasts: 1.47 mGy
  Estimated absorbed dose, Gallbladder wall: 3.08 mGy
  Estimated absorbed dose, Heart wall: 4.15 mGy
  Estimated absorbed dose, Kidneys: 28.1 mGy
  Estimated absorbed dose, Liver: 6.41 mGy
  Estimated absorbed dose, Lower large intestine wall: 2.09 mGy
  Estimated absorbed dose, Lungs: 9.27 mGy
  Estimated absorbed dose, Muscle: 1.67 mGy
  Estimated absorbed dose, Osteogenic cells: 2.46 mGy
  Estimated absorbed dose, Ovaries: 2.39 mGy
  Estimated absorbed dose, Pancreas: 3.95 mGy
  Estimated absorbed dose, Red marrow: 1.79 mGy
  Estimated absorbed dose, Remainder: 2.14 mGy
  Estimated absorbed dose, Skin: 1.19 mGy
  Estimated absorbed dose, Small intestine: 6.82 mGy
  Estimated absorbed dose, Spleen: 3.11 mGy
  Estimated absorbed dose, Stomach wall: 2.19 mGy
  Estimated absorbed dose, Thymus: 4.01 mGy
  Estimated absorbed dose, Thyroid: 2.31 mGy
  Estimated absorbed dose, Upper, lower intestine wall: 2.83 mGy
  Estimated absorbed dose, Urinary bladder wall: 4.93 mGy
  Estimated absorbed dose, Uterus: 6.49 mGy
Female n=4, mean±SD
  Effective dose (whole body): 0.0262±0.00361 mSv/MBq
  Estimated dose, Adrenals: 0.0207±0.00119 mGy/MBq
  Estimated dose, Brain: 0.0161±0.0018 mGy/MBq
  Estimated dose, Breasts: 0.00903±0.000633 mGy/MBq
  Estimated dose, Gallbladder wall: 0.0219±0.00297 mGy/MBq
  Estimated dose, Heart wall: 0.0213±0.00289 mGy/MBq
  Estimated dose, Kidneys: 0.196±0.0451 mGy/MBq
  Estimated dose, Liver: 0.0426±0.00491 mGy/MBq
  Estimated dose, Lower, large intestine wall: 0.0128±0.000858 mGy/MBq
  Estimated dose, Lungs: 0.0598±0.0109 mGy/MBq
  Estimated dose, Muscle: 0.0104±0.00065 mGy/MBq
  Estimated dose, Osteogenic cells: 0.0150±0.00144 mGy/MBq
  Estimated dose, Ovaries: 0.0145±0.000479 mGy/MBq
  Estimated dose, Pancreas: 0.0256±0.00462 mGy/MBq
  Estimated dose, Red marrow: 0.0111±0.000499 mGy/MBq
  Estimated dose, Remainder: 0.0134±0.000535 mGy/MBq
  Estimated dose, Skin: 0.00734±0.000677 mGy/MBq
  Estimated dose, Small intestine: 0.0312±0.00733 mGy/MBq
  Estimated dose, Spleen: 0.0270±0.0139 mGy/MBq
  Estimated dose, Stomach wall: 0.0135±0.000943 mGy/MBq
  Estimated dose, Thymus: 0.0255±0.00826 mGy/MBq
  Estimated dose, Thyroid: 0.0223±0.0174 mGy/MBq
